Screens (PubChem)
An excerpt weighted towards active compounds, which were near 2.6% of everything screened.
Platelet DG rel – modulates dense granule release in human platelets; human platelet-rich plasma, SFLLRN dense granule ATP release, luminescence; inhibition, %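 (compounds screened at 7.5 µM in platelet-rich plasma)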; 0.22% of 300,000 active; AID 1663;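 active = mean replicate score, as percent of positive control, at or above 50; inconclusive = mean below 50 but at least one replicate at or above 50; inactive = mean and every replicate below 50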
SENP6 inh – SENP6 protease inhibition; Q9GZR1; Recombinant SENP6 catalytic domain, aminoluciferin luminescence; inhibition, % at 10 µM; 1.8% of 330,000 active; AID 2599;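 active = inhibition above about 50% at the single tested dose, limit read from the data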
SENP8 block-1 – inhibitors of human SENP8 protease; Q96LD8; purified SENP8, Z-RLRGG-aminoluciferin cleavage, luminescence; inhibition, % at 10 µM; 1.2% of 330,000 active; AID 2540; in the data active = inhibition above about 50%
Target sequence (Q96LD8 whole entry, looked up): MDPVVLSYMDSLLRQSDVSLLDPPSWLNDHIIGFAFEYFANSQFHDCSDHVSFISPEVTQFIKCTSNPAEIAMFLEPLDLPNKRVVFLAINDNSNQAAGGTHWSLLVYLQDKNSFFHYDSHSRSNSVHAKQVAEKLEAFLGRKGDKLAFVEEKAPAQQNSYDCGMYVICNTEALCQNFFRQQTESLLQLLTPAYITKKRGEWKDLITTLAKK
SENP7 inh – blocks the human protease SENP7; Q9BQF6; recombinant SENP7, Z-RLRGG-aminoluciferin luminescence, 40 min; inhibition, % at 5 µM; 1.5% of 330,000 active; AID 434973;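 active = inhibition above about 50% at the single test dose, limit read from the data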
Target sequence (Q9BQF6 706-1050 limits assumed): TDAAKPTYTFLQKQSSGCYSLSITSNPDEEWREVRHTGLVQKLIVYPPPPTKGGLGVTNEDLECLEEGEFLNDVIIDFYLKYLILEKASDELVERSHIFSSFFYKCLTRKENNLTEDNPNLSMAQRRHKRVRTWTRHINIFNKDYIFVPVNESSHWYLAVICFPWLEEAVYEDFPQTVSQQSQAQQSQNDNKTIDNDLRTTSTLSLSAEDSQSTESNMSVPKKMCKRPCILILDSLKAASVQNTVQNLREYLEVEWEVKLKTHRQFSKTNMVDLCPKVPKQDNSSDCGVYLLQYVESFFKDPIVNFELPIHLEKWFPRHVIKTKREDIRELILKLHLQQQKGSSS
SENP1 inh – SENP1 (human) catalytic domain inhibition. Q9P0U3. recombinant SENP1 catalytic domain, CyPet-SUMO1-YPet FRET cleavage. inhibition, % at 10 µM. 0.21% of 360,000 active. AID 624204;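 active = inhibition at least 30% at 10 µM, raw YFP signal under a set limit, fluorescence ratio 0.5 to 1.5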
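system = hSENP1 catalytic domain, recombinant | reagent = SFCypet-SUMO1-SFYpet substrate at 25 nM | doses = one dose per compound, 10 µM, 0.5% DMSO | incubation = enzyme reaction for 50 min at room temperature, dark | measured by = FRET, CFP and YFP emission | controls = no-enzyme low, enzyme-DMSO high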
SENP8 block-2 – SENP8 (human) protease inhibition; 0.64% of 360,000 active; AID 602440; recombinant SENP8, Nedd8 substrate fluorescence; inhibition, % at 20 µM; in the data active = inhibition mostly above about 40%, no sharp cut-off; inactive = mostly below about 27%
SENP8 conf – human SENP8 inhibition, confirmed; 40% of 6,200 active; shares compounds with SENP7 inh; Recombinant SENP8, Z-RLRGG-aminoluciferin luminescence, 60 min; inhibition, % at 12.5 µM; AID 488912;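 active = mean inhibition across replicates above about 50%, limit read from the data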
SENP6 conf – confirmation of human SENP6 protease inhibitors; shares compounds with SENP7 inh; recombinant SENP6, Z-RLRGG-aminoluciferin luminescence; inhibition, % at 12.5 µM; 58% of 6,200 active; AID 488915
SENP7 confirm – confirmation of human SENP7 protease inhibitors. shares compounds with SENP7 inh. recombinant SENP7, Z-RLRGG-aminoluciferin luminescence, 40 min. inhibition, % at 12.5 µM. 69% of 6,200 active
Casp3 SENP sel – caspase-3 inhibition (SENP selectivity assay); shares compounds with SENP7 inh; 60% of 6,200 active; purified caspase-3, Z-DEVD-aminoluciferin luminescence, 60 min; inhibition, % at 12.5 µM; AID 488918;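 active = mean inhibition above about 50%, limit read from the data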
SENP luc ctr – interferes with luciferase luminescence in SENP counter-screen; shares compounds with SENP7 inh; Pre-incubated SENP8/Z-RLRGG-aminoluciferin, luciferase luminescence interference; inhibition, % at 12.5 µM; 39% of 6,200 active;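 active = mean inhibition above about 50% when retested at one dose, limit read from the data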
Numbers stand for hits; - = inactive; ? = inconclusive; . = no result shown.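 Rule for the calls, unless noted: active = mean inhibition above about 50% in the one-dose retest (limit read from the data); inactive = the rest.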

SMILES	Platelet DG rel	SENP6 inh	SENP8 block-1	SENP7 inh	SENP1 inh	SENP8 block-2	SENP8 conf	SENP6 conf	SENP7 confirm	Casp3 SENP sel	SENP luc ctr
N/C(=N/OCc1cccc([N+](=O)[O-])c1)c1nonc1N	.	-	-	-	-	-	.	.	.	.	.
COc1ccc(NC(=O)c2scc(S(=O)(=O)C(C)C)c2N)cc1	-	66.0	58.7	86.3	-	-	68.4	66.1	88.8	82.4	67.6
Cn1cccc1C(=O)OCc1cc(Cl)cc2c1OCOC2	-	75.1	-	50.7	-	-	70.2	72.1	90.0	-	64.6
c1cnc2nc(-c3ccc4c(c3)OCO4)cn2c1	-	-	-	-	-	-	.	.	.	.	.
Fc1cccc2sc(N3CCOCC3)nc12	-	-	-	-	-	-	.	.	.	.	.
COc1ccc(/C=C(\NC(=O)c2ccc(C)cc2)C(=O)Nc2ccc(C(=O)O)cc2)cc1	-	-	-	-	-	-	.	.	.	.	.
NC(=S)Nc1cccc2cc3ccccc3cc12	-	60.5	-	-	-	-	50.9	59.7	74.0	-	61.1
O=C(COC(=O)c1ccco1)Nc1cc(S(=O)(=O)N2CCOCC2)ccc1Cl	.	-	-	-	-	-	.	.	.	.	.
NC(=S)n1[nH]c(-c2ccc([N+](=O)[O-])cc2)c(N=Nc2cccc(Cl)c2)c1=O	-	-	-	-	-	-	.	.	.	.	.
O=C(NC(C(=O)O)c1ccccc1)c1ccccc1 (stereo not given)	-	.	.	.	-	-	.	.	.	.	.
CCC(C)Nc1nc(N)c([N+](=O)[O-])c(Nc2ccccc2OC)n1 (stereo not given)	-	-	-	-	-	-	.	.	.	.	.
Cc1ccc(C(=O)Nc2nnc(C)s2)o1	-	-	-	-	-	-	.	.	.	.	.
CN1C(=O)CSc2ccc(NC(=O)N3CCc4ccccc43)cc21	-	59	-	-	-	-	57	54	85	62	53
NS(=O)(=O)c1cc(C(=O)OCC(=O)Nc2ccc(N3CCCCC3)cc2)ccc1Cl	-	-	-	-	-	-	.	.	.	.	.
Cc1ccc2c(CC(=O)N3CCc4ccccc43)coc2c1	.	81	66	82	-	-	-	-	60	70	-
CSc1ncccc1C(=O)OCC(=O)c1cc(C)n(C)c1C	.	54	-	-	-	-	-	-	82	73	-
O=C(O)c1ccccc1Nc1ccccc1	.	-	-	-	-	-	.	.	.	.	.
Cc1ccc(C(=O)Nc2nc(C)c(C)s2)o1	-	74.0	58.3	78.6	-	-	-	71.6	92.2	90.6	74.9
CCOc1ccc(N(CC(=O)NCc2ccccc2OC)S(C)(=O)=O)cc1	-	-	-	-	-	-	.	.	.	.	.
Clc1ccc(-c2csc(Nc3cccnc3)n2)cc1	-	-	-	-	-	-	.	.	.	.	.
Cc1cc2nn(-c3cccc4ccccc34)nc2cc1N	-	-	-	-	-	-	.	.	.	.	.
Cc1nn(-c2ccccc2)c(C)c1C(=O)Nc1ccc(N2CCOCC2)cc1	-	-	-	-	-	-	.	.	.	.	.
Cc1nnsc1NC(=O)OCc1ccccc1Cl	-	55	-	-	-	-	-	-	63	-	-
O=C(COC(=O)c1ccc([N+](=O)[O-])s1)NC(=O)NCc1ccccc1	-	87	66	-	-	-	75	84	-	-	-
O=C(CN1C(=O)NC2(CCOc3ccccc32)C1=O)c1ccc(F)c(F)c1 (stereo not given)	-	-	-	-	-	-	.	.	.	.	.
SMILES	Platelet DG rel	SENP6 inh	SENP8 block-1	SENP7 inh	SENP1 inh	SENP8 block-2	SENP8 conf	SENP6 conf	SENP7 confirm	Casp3 SENP sel	SENP luc ctr
COc1ccc(S(=O)(=O)N(CCC(N)=O)Cc2ccco2)cc1OC	-	-	-	-	-	-	.	.	.	.	.
O=C(Nc1ccccc1)Nc1cccc2nsnc12	-	95	91	95	-	-	96	96	100	92	90
O=C(Nc1ccc2c(c1)OCO2)c1ccccn1	.	66	53	57	-	-	71	71	88	89	73
O=C(Cc1ccc(F)cc1)N1CCC(CC2CC(c3cccc(Br)c3)=NO2)(C(=O)NCC2CCCCC2)CC1 (stereo not given)	-	-	-	-	-	-	.	.	.	.	.
O=C(NC1CCCC1)C1CC(=O)N(CCc2ccccc2)C1 (stereo not given)	-	-	-	-	-	-	.	.	.	.	.
CC(=O)Nc1ccc(S(=O)(=O)NC2=C(N3CCN(c4ccc(F)cc4)CC3)C(=O)c3ccccc3C2=O)cc1	-	63	-	-	-	78	-	56	-	53	-
Cc1ccc2[nH]c(-c3cccc(N)c3)cc2c1	-	-	56	70	-	-	57	77	94	-	53
CCOc1ccc(/C=C/C(=O)Oc2ccccc2)cc1	-	-	-	59	-	-	-	-	-	-	-
COc1ccc(C(=O)O/N=C2\CCCc3nonc32)cc1	-	-	-	-	-	-	.	.	.	.	.
C=CCNc1nc(-c2ccc(Cl)cc2)cs1	-	91	80	75	-	-	-	90	100	75	91
COc1cccc(CN2CCN(S(=O)(=O)c3ccc(Cl)s3)CC2)c1	-	-	-	-	-	-	.	.	.	.	.
Cc1ccc2nc(-c3ccc(O)cc3)oc2c1	-	84.9	85.5	74.5	-	-	83.9	83.8	94.3	67.7	-
Cc1ccc(C(=O)Nc2ccc(C(=O)N3CCCCC3)cc2)o1	-	66	-	78	-	-	58	60	89	89	68
CCC(C)CN1C(=O)CSCC1(C)C(=O)Nc1c(C)cccc1C (stereo not given)	.	.	.	.	-	-	.	.	.	.	.
Cc1ccc(/C=N/NC(=O)CCSc2ccccc2)cc1	-	-	-	-	-	-	.	.	.	.	.
Cc1oc(/N=C/c2ccccc2O)c(C#N)c1C	-	-	-	-	-	-	.	.	.	.	.
CCOC(=O)/C(N=Nc1sc(C(=O)OCC)c(C)c1C(=O)OCC)=C(\C)O	-	-	-	-	.	.	.	.	.	.	.
CCOC(=O)CSc1nnc(-c2ccc(S(=O)(=O)N3CCC(C)CC3)cc2)o1	-	-	-	-	-	-	.	.	.	.	.
N/C(=N\OC(=O)c1ccncc1)c1cccc([N+](=O)[O-])c1	-	-	-	-	-	-	.	.	.	.	.
CCN(CC)c1ccc(/C=N/NC(=O)c2ccco2)c(O)c1	-	58.8	-	63.2	-	-	-	59.4	86.3	60.0	64.6
Nc1nonc1C(=O)OCC(=O)c1ccc(Cl)cc1	-	-	-	-	-	-	.	.	.	.	.
